The source made the active and inactive calls. The calls are words filed in the database; no cut-off is given here.
Columns and labels:
[1] = test system: BXPC-3; experiment: Cytotoxicity against human BXPC-3 cells measured after 72 hrs by MTT assay; format: functional, cell-based; details: BXPC-3, 72 h
Procedure, shortened: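 Cells were kept in RPMI 1640 with 10% FBS at 37 °C, 5% CO₂, under 35 passages. Cells were seeded, attached overnight and treated with compound or DMSO for 72 h. MTT was added at 0.3 mg/mL for 3 h, then dissolved in DMSO and read as absorbance at 570 nm. IC50 was fitted from the curve. Values are mean ± sd of three independent experiments.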

[2] = test system: MIA PaCa-2; experiment: Induction of reactive oxygen species in human MIA PaCa-2 cells at 10 uM measured after 1 hr by CM-H2DCFDA dye based fluorescence assay; format: functional, cell-based
Procedure, shortened: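 1.8 × 10⁴ cells per well were attached overnight, then loaded with 10 μM CM-H2DCFDA in HBSS for 40 min at 37 °C and washed. Compounds were added in HBSS. Fluorescence was read at Ex 483 / Em 530 nm. TBHP was the positive control. NAC at 3 mM was used where stated.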

[3] = biological target: Signal transducer and activator of transcription 3 (Homo sapiens) (UniProt P40763); experiment: Inhibition of STAT3 phosphorylation in human PANC-1 cells at 1.2 to 1.8 uM measured after 4 hrs by Western blot analysis; format: cell-based; details: dose microM 1.2-1.8, time 4.0 hrs
Procedure, shortened: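 Cells were treated 4 h at the stated concentrations and lysed in RIPA with protease and phosphatase inhibitors. 25 μg protein was resolved on 10% SDS gels, transferred to PVDF and probed for STAT3, pSTAT3, pH2AX and GAPDH. Detection used fluorescent secondary antibodies, with normalisation to loading control.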

[4] = test system: MIA PaCa-2; experiment: Cytotoxicity against human MIA PaCa-2 cells measured after 72 hrs in presence of N-acetylcysteine by MTT assay; format: functional, cell-based; details: MIA PaCa-2, 72 h
[5] = test system: MIA PaCa-2; experiment: Inhibition of colony formation in human MIA PaCa-2 cells at 0.5 to 2 uM measured after 7 to 9 days in presence of N-acetylcysteine by crystal violet staining based assay; format: functional, cell-based; details: dose microM 0.5-2, time day 7-9
Procedure, shortened: (§1)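 Cells seeded overnight in 96-well plates at 300 cells/well (MIA PaCa-2) or 600 cells/well (BxPC-3), in RPMI 1640 with 10% FBS. Inhibitor added 1 h before compound, then continuous exposure for 7–9 days until control wells were 80–90% confluent. Stained with 0.05% crystal violet for 30 min, imaged after overnight drying and quantified.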

[6] = test system: MIA PaCa-2; experiment: Induction of reactive oxygen species in human MIA PaCa-2 cells assessed as reduction in GSH to GSSG ratio at 1.5 to 6 uM measured after 2 to 4 hrs by GSH/GSSG-glo assay; format: functional, cell-based; details: dose microM 1.5-6, time hrs 2-4
Procedure, shortened: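 GSH/GSSG-Glo luminescent assay: 15,000–20,000 MIA PaCa-2 cells per well, attached overnight, treated 2 h and 4 h. Cells were lysed with total or oxidized glutathione reagent, then luciferin generation (30 min, room temperature) and detection reagents added. Luminescence was read after 15 min. Ratio was computed from net RLU as (total − GSSG)/(GSSG/2).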

[7] = test system: MIA PaCa-2; experiment: Inhibition of colony formation in human MIA PaCa-2 cells at 0.4 to 0.8 uM measured after 7 to 9 days in presence of ferroptosis inhibitor ferrostatin-1 by crystal violet staining based assay; format: functional, cell-based; details: dose microM 0.4-0.8, time day 7-9; procedure, shortened: as §1
[8] = test system: MIA PaCa-2; experiment: Down regulation of PNPT1 expression in human MIA PaCa-2 cells at 3 times IC50 measured after 4 hrs by proteomics analysis; format: functional, cell-based
[9] = test system: MIA PaCa-2; experiment: Down regulation of LRPPRC expression in human MIA PaCa-2 cells at 3 times IC50 measured after 4 hrs by proteomics analysis; format: functional, cell-based
[10] = biological target: T1, Phospholipid hydroperoxide glutathione peroxidase GPX4 (Homo sapiens) (UniProt P36969); experiment: Binding affinity to GPX4 in human MIA PaCa-2 cells assessed as protein destabilization by measuring melting temperature at 100 uM measured after 1 hr by thermal shift assay (reference value: 60.34 degreeC); format: cell-based
T1 sequence (whole entry): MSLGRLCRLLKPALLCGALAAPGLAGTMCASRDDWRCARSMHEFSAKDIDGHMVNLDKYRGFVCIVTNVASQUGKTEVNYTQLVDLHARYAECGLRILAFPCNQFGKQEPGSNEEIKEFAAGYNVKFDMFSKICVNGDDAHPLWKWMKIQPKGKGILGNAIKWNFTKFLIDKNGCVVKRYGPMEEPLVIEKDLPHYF

[11] = test system: MIA PaCa-2; experiment: Down regulation of PNPT1 gene expression in human MIA PaCa-2 cells at 3 times IC50 measured after 4 hrs by Trizol reagent based Bru labelling based gene sequence analysis; format: functional, cell-based
Procedure, shortened: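 Bru-seq: 2 × 10⁶ cells were seeded in duplicate and treated at 3 × IC50 for 4 h. Bromouridine (2 mM final) was added for the last 30 min at 37 °C. Total RNA was extracted in TRIzol. BrU-labelled RNA was captured with anti-BrdU magnetic beads, made into cDNA libraries and deep-sequenced.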

[12] = test system: MIA PaCa-2; experiment: Down regulation of PNPT1 expression in human MIA PaCa-2 cells at 1.2 uM measured after 24 hrs by proteomics analysis; format: functional, cell-based
Procedure, shortened: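 MIA PaCa-2 cells were treated with 1.2 μM compound or DMSO for 24 h and lysed in RIPA buffer. 75 μg protein per sample was run in duplicate by TMT10plex-labelled proteomics. Abundance ratio was taken as treatment over control. Changes of at least 1.5-fold at FDR < 0.05 were scored.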

[13] = test system: MIA PaCa-2; experiment: Down regulation of PNPT1 expression in human MIA PaCa-2 cells at 3 times IC50 measured after 4 hrs in presence of NQO1 inhibitor dicoumarol by proteomics analysis; format: functional, cell-based
[14] = test system: PANC-1; experiment: Down regulation of LRPPRC expression in human PANC-1 cells at 3 times IC50 measured after 1 to 24 hrs by proteomics analysis; format: functional, cell-based; details: time hrs 1-24
[15] = test system: PANC-1; experiment: Down regulation of PNPT1 expression in human PANC-1 cells at 3 times IC50 measured after 1 to 24 hrs by proteomics analysis; format: functional, cell-based; details: time hrs 1-24
[16] = Plasma concentration in CD-1 mouse at 20 mg/kg, po measured after 7 hrs by LC-MS/MS analysis; format: ADME, organism-based
Procedure, shortened: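 CD-1 mice dosed IP at 10 mg/kg or PO at 20 mg/kg, n=2 per route. Blood taken with heparinized pipettes at 0.5, 2, 4 and 7 h and spun at 15,000 rpm for 10 min. Plasma stored at −80 °C, then measured by LC-MS/MS.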

[17] = Toxicity in CD-1 mouse assessed as death at 10 mg/kg, iv; format: organism-based; details: in vivo
Procedure, shortened: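 CD-1 mice given a single IV injection at 10 mg/kg, three mice per group. Blood was drawn into heparinized pipettes at 0.5, 2, 4 and 7 h for plasma LC-MS/MS. Deaths were noted over the course of the study.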

[18] = Drug metabolism in mouse plasma assessed as 7-hydroxy-6-[4-(4-methylpiperazin-1-yl)anilino]-6,7-dihydroquinazoline-5,8-dione formation at 500 uM measured after 0.5 hrs by LC-MS/MS analysis; format: ADME, cell-free
Procedure, shortened: (§2)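 Compound (500 μM DMSO stock, 1 μL per 500 μL) was incubated in pooled mouse plasma. Samples were taken at 0.5 h and metabolites identified by LC-MS/MS.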

[19] = Drug metabolism in mouse plasma assessed as 5,8-dimethoxy-N-[4-(4-methylpiperazin-1-yl)phenyl]quinazolin-6-amine formation at 500 uM measured after 0.5 hrs by LC-MS/MS analysis; format: ADME, cell-free; procedure, shortened: as §2

Chain of Signal transducer and activator of transcription 3 (Homo sapiens) (P40763 whole entry): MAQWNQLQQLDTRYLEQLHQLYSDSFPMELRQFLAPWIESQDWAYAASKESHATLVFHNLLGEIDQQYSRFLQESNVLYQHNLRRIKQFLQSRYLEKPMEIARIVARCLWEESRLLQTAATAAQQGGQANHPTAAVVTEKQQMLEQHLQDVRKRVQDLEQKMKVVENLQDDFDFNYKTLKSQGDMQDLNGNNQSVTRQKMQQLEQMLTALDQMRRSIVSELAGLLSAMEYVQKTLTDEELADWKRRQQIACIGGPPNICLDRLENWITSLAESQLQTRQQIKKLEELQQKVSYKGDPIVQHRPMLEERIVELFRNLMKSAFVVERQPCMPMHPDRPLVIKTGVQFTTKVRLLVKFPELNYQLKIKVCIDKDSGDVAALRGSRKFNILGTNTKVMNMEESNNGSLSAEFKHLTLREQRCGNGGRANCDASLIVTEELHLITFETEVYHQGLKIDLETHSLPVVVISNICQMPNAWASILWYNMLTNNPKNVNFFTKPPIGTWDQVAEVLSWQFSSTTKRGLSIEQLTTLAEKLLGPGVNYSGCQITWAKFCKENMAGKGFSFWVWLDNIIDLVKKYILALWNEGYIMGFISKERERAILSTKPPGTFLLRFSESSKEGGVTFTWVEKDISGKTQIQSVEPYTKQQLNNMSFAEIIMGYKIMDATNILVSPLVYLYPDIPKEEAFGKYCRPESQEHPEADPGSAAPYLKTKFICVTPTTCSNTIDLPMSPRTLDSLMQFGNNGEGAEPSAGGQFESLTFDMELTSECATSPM

**Q.** With `CN1CCN(c2ccc(NC3=CC(=O)c4ncncc4C3=O)cc2)CC1` as the compound, how does the IC50 [1] read?
**A.** 900 nM

**Q.** What about the Activity [2] of the same compound?
**A.** Active

**Q.** What about the inhibition [3] of the same compound?
**A.** Active

**Q.** And the IC50 [4]?
**A.** 1110 nM

**Q.** And the inhibition [5]?
**A.** inactive

**Q.** What about the Activity [6] of the same compound?
**A.** Active

**Q.** What about the inhibition [7] of the same compound?
**A.** Active

**Q.** And the Activity [8]?
**A.** Active

**Q.** What about the Activity [9] of the same compound?
**A.** Active

**Q.** What about the Tm [10] of the same compound?
**A.** 57.6 °C

**Q.** What about the Activity [11] of the same compound?
**A.** Active

**Q.** What about the Activity [12] of the same compound?
**A.** Active

**Q.** What about the Activity [13] of the same compound?
**A.** inactive

**Q.** And the Activity [14]?
**A.** inactive

**Q.** What about the Activity [15] of the same compound?
**A.** inactive

**Q.** And the concentration at 7 h [16]?
**A.** 23.3 ng/mL

**Q.** And the Activity [17]?
**A.** Toxic

**Q.** And the Drug metabolism [18]?
**A.** Metabolite_Detected

**Q.** And the Drug metabolism [19]?
**A.** Metabolite_Detected

Source: ChEMBL document CHEMBL4725371, “A Novel Redox Modulator Induces a GPX4-Mediated Cell Death That Is Dependent on Iron and Reactive Oxygen Species” (J Med Chem, 2020)
